Measured values from ChEMBL document CHEMBL4819012, “Discovery of novel 2-aryl-3-sulfonamido-pyridines (HoAns) as microtubule polymerization inhibitors with potent antitumor activities” (Eur J Med Chem, 2021).
Each block holds one compound with its values, some of them ahead of it. Active and inactive are the calls of the source. The rule behind the calls is not given here.

Legend:
[1] = test system: PLC-PRF-5; assay: Antiproliferative activity against human PLC-PRF-5 cells assessed as cell viability measured after 72 hrs by MTS method; type: functional, cell-based; conditions: PLC-PRF-5, 72 h
Method in brief: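 Log-phase cells plated at 5×10^3–6×10^3 per well for 24 h, then given graded compound concentrations in fresh medium for 72 h, five replicate wells. Medium replaced with medium containing 10% MTS, 30 min or more at 37 °C in dark; OD 490 nm read. IC50 by nonlinear regression; mean ± SD of at least three experiments.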

[2] = test system: RKO; assay: Induction of apoptosis in human RKO cells assessed as viable cells at 0.5 uM measured after 24 hrs by PI/Annexin V staining based flow cytometry assay (reference value: 96.6%); type: functional; conditions: read-out: Activity
[3] = test system: SW-620; assay: Induction of apoptosis in human SW-620 cells assessed as early apoptotic cells at 0.5 uM measured after 24 hrs by PI/Annexin V staining based flow cytometry assay (reference value: 2.41%); type: functional
[4] = test system: SW-620; assay: Induction of apoptosis in human SW-620 cells assessed as necrotic cells at 0.5 uM measured after 24 hrs by PI/Annexin V staining based flow cytometry assay (reference value: 0.03%); type: functional
[5] = test system: PANC-1; assay: Induction of cell cycle arrest in human PANC-1 cells assessed as accumulation of cells in G1 phase at 0.5 uM measured after 24 hrs by PI staining based flow cytometry method (reference value: 31.35%); type: functional
[6] = test system: SW-620; assay: Induction of cell cycle arrest in human SW-620 cells assessed as accumulation of cells in G2 phase at 0.5 uM measured after 24 hrs by PI staining based flow cytometry method (reference value: 13.83%); type: functional
[7] = Toxicity against Athymic nude mouse xenografted with SW-620 cells assessed as toxicity in spleen at 25 mg/kg per two days, po measured after 20 days by H and E staining method; type: organism-based; conditions: in vivo, 480 h, time 20 day
Method in brief: (§1)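 At the end of the 20-day oral SW620 xenograft study (25 mg/kg every 2 days, n = 6), heart, liver, spleen, lung and kidney were fixed in 4% paraformaldehyde and embedded in paraffin. 4 μm sections stained with Mayer hematoxylin 5 min and eosin-phloxine 2 min, then examined by light microscopy.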

[8] = test system: SW-620; assay: Induction of apoptosis in human SW-620 cells assessed as late apoptotic cells at 0.5 uM measured after 24 hrs by PI/Annexin V staining based flow cytometry assay (reference value: 3.66%); type: functional
[9] = test system: SW-620; assay: Induction of cell cycle arrest in human SW-620 cells assessed as accumulation of cells in G1 phase at 0.5 uM measured after 24 hrs by PI staining based flow cytometry method (reference value: 40.06%); type: functional
[10] = test system: RKO; assay: Induction of cell cycle arrest in human RKO cells assessed as accumulation of cells in G2 phase at 0.5 uM measured after 24 hrs by PI staining based flow cytometry method (reference value: 10.79%); type: functional
[11] = test system: RKO; assay: Induction of apoptosis in human RKO cells assessed as increase in ROS levels at 0.25 uM measured after 24 hrs by DCFH-DA staining based flow cytometry method relative to control; type: functional
Method in brief: (§2)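 Cells at 5×10^5 per well exposed to 0.25 or 0.5 µM for 24 h, then loaded with 5 µM DCFH-DA in serum-free medium 30 min at 37 °C; washed, harvested, read by flow cytometry (ex 488/em 525 nm). ROS given as ratio of treated to control; at least three experiments.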

[12] = test system: RKO; assay: Antiproliferative activity against human RKO cells assessed as inhibition of cell proliferation measured after 24 hrs by crystal violet staining based colony-formation assay; type: functional; conditions: dose 0.125-1 µM
Method in brief: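 RKO or SW620 cells plated at 1000 cells/well overnight, exposed to 0.125–1 µM for 24 h, then grown 10 days in fresh medium. Colonies fixed in methanol 15 min, stained with 0.1% crystal violet 30 min, photographed; colonies of more than 50 cells counted.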

[13] = test system: SW-620; assay: Induction of cell cycle arrest in human SW-620 cells assessed as accumulation of cells in S phase at 0.5 uM measured after 24 hrs by PI staining based flow cytometry method (reference value: 46.12%); type: functional
[14] = test system: SW-620; assay: Induction of apoptosis in human SW-620 cells assessed as increase in ROS levels at 0.25 uM measured after 24 hrs by DCFH-DA staining based flow cytometry method relative to control; type: functional; method in brief: as §2
[15] = test system: RKO; assay: Induction of apoptosis in human RKO cells assessed as early apoptotic cells at 0.5 uM measured after 24 hrs by PI/Annexin V staining based flow cytometry assay (reference value: 2.58%); type: functional
[16] = test system: RKO; assay: Induction of cell cycle arrest in human RKO cells assessed as accumulation of cells in S phase at 0.5 uM measured after 24 hrs by PI staining based flow cytometry method (reference value: 49.66%); type: functional
[17] = Inhibition of tubulin polymerization assessed as morphology changes from fusiform to roud at 1 uM measured 24 hrs by DAPI staining based immunoflourescence assay relative to ABT-751
[18] = test system: MCF7; assay: Antiproliferative activity against human MCF7 cells assessed as cell viability at 10 uM measured after 72 hrs by MTS method; type: functional; conditions: read-out: Activity
Method in brief: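 Single-concentration screen at 10 µM for 72 h. Log-phase cells plated at 5×10^3–6×10^3 per well for 24 h before dosing, five replicate wells. Viability measured by MTS: 10% MTS in fresh medium, 30 min or more at 37 °C in dark, absorbance 490 nm.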

[19] = test system: RKO; assay: Induction of cell cycle arrest in human RKO cells assessed as reduction in Cyclin B1 expression at 0.5 to 1 uM measured after 24 hrs by western blot assay; type: functional, cell-based; conditions: dose 0.5-1 µM
Method in brief: (§3)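 RKO or SW620 cells (4×10^5–5×10^5 per well) exposed to 0.5 or 1 μM or DMSO for 24 h. Lysed in SDS loading buffer, boiled, run on 8–15% SDS-PAGE and moved to PVDF. Blocked in 5% milk, probed overnight at 4 °C with anti-Cdc2 or anti-cyclin B1 (1:1000), β-actin as reference. HRP secondary and ECL detection. Done at least three times.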

[20] = test system: SW-620; assay: Induction of apoptosis in human SW-620 cells assessed as viable cells at 0.5 uM measured after 24 hrs by PI/Annexin V staining based flow cytometry assay (reference value: 93.89%); type: functional; conditions: read-out: Activity
[21] = Toxicity against Athymic nude mouse xenografted with SW-620 cells assessed as toxicity in heart at 25 mg/kg per two days, po measured after 20 days; type: organism-based; conditions: in vivo, 480 h, time 20 day; method in brief: as §1
[22] = test system: RKO; assay: Induction of apoptosis in human RKO cells assessed as necrotic cells at 0.5 uM measured after 24 hrs by PI/Annexin V staining based flow cytometry assay (reference value: 0.01%); type: functional
[23] = test system: RKO; assay: Induction of cell cycle arrest in human RKO cells assessed as reduction in cdc2 expression at 0.5 to 1 uM measured after 24 hrs by western blot assay; type: functional, cell-based; conditions: dose 0.5-1 µM; method in brief: as §3

SMILES: COc1ccc(S(=O)(=O)Nc2cccnc2Nc2ccc(O)cc2)cc1 [ABT-751]
IC50 [1]: 792 nM

inhibition [17]: Active
SMILES: COc1ccc(S(=O)(=O)Nc2cccnc2-c2ccc(C#N)c(F)c2)cc1
viability at 0.5 µM [2]: 74.5% | Activity [3]: 6.66% | Activity [4]: 0.06% | Activity [5]: 34.22% | Activity [6]: 14.44% | Activity [7]: Non-Toxic | Activity [8]: 3.11% | Activity [9]: 38.03% | Activity [10]: 16.65% | fold change (FC) [11]: 1.5 | Activity [12]: Dose-Dependent Effect | Activity [13]: 42.53% | fold change (FC) [14]: 1.5 | Activity [15]: 24.47% | Activity [16]: 46.37% | viability at 10 µM [18]: > 70% | Activity [19]: Active | viability at 0.5 µM [20]: 90.2% | Activity [21]: Non-Toxic | Activity [22]: 0.03% | Activity [23]: Active
